Results as given in publication PMC10872764 (Journal of controlled release : official journal of the …, 2023).

Legend:
[1] = cited from earlier work
ACE2 [2] = target: T1, ACE2 (Homo sapiens, UniProt Q9BYF1); assay: Activity of recombinant ACE2 with Zn chelation by DTPA; format: biochemical; conditions: 25 μg/mL H4 (200 ng/mL elsewhere in the source), 25 mM DTPA, 37 °C
Procedure, shortened: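 Human recombinant ACE2 was incubated at 37 °C with or without test compound (25 μg/mL in methods; 200 ng/mL in legend). Free Zn was depleted with 25 mM DTPA. Activity was read by fluorogenic Mca-YVADAPK(Dnp)-OH cleavage (ex 330/em 405 nm) in MES/NaCl/ZnCl2/Brij-35 buffer, pH 6.5. Each dot is one treatment well; one-way ANOVA.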
Target sequence in this assay (Q9BYF1 18-805): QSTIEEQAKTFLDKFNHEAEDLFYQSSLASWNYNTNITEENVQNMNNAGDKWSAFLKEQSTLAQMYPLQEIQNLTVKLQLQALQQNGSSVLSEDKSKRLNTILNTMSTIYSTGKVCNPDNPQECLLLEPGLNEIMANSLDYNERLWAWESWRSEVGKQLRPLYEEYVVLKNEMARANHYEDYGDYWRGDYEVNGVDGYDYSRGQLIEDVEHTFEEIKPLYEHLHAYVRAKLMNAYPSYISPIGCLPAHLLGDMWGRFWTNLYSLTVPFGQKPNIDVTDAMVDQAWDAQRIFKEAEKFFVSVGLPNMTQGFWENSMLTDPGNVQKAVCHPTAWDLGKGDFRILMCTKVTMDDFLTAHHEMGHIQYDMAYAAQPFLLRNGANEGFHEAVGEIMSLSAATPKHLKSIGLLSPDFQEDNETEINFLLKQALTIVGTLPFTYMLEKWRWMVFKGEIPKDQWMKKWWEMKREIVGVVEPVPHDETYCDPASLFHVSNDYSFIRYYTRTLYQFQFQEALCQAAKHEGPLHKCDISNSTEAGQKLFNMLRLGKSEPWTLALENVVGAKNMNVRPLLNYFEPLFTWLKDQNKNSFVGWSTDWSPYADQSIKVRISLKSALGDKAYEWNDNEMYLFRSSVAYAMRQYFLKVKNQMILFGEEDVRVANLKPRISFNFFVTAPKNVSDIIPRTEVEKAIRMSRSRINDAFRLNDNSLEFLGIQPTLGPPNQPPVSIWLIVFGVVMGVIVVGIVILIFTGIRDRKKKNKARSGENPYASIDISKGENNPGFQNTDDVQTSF

mouse lungs = assay: In vivo cytotoxicity; conditions: mice, 2.5 mg/mL, 30 μl/mouse, nasal inhalation
Procedure, shortened: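 Wild-type C57/Bl6 mice received 30 μl of a 2.5 mg/ml solution of self-assembled prodrug, or saline, by nasal inhalation. Lungs were collected 48 h later per methods (18 h per results). Tissue went to histopathology, apoptotic cell counts, immunofluorescence, and ELISA/qRT-PCR for proinflammatory cytokines. At least three mice per group; experiments repeated twice.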

[3] = test system: P. aeruginosa induced bacterial pneumonia; assay: P. aeruginosa induced bacterial pneumonia model, wild-type mice; format: in vivo, mouse; conditions: wild-type mice infected with P. aeruginosa; treatment 18 h after inoculation
Procedure, shortened: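 In wild-type C57BL/6 mice, P. aeruginosa was instilled intratracheally via tracheal intubation. Test compound (10 mg/kg) was given by nasal instillation 18 h after inoculation, and lungs were collected 30 h later (48 h post-infection). Lung sections were H&E-stained; n = 5 per group; one-way ANOVA with multiple comparisons.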

Water solubility = format: physicochemical
[4] = test system: P. aeruginosa induced bacterial pneumonia; assay: P. aeruginosa induced bacterial pneumonia model, global ACE2 knockout; format: in vivo, mouse; conditions: Ace2-/- mice infected with P. aeruginosa, H4 treatment, n = 3
Procedure, shortened: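 Ace2−/− mice were given P. aeruginosa by intratracheal instillation via tracheal intubation, with test compound 18 h after inoculation and samples taken 30 h later; n = 3 per group. Endpoints: body weight at sacrifice, lung H&E, lung IFNγ, MPO immunofluorescence, and BAL flow cytometry (Fc block 20 min at 4 °C, viability dye, CD45+CD11b+Ly6G+ live cells).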

ACE2 [5] = target: T1, ACE2; assay: ACE2 activity in culture medium of Calu-3 cells; format: cell-based
Target sequence in this assay (Q9BYF1 18-708 limits assumed): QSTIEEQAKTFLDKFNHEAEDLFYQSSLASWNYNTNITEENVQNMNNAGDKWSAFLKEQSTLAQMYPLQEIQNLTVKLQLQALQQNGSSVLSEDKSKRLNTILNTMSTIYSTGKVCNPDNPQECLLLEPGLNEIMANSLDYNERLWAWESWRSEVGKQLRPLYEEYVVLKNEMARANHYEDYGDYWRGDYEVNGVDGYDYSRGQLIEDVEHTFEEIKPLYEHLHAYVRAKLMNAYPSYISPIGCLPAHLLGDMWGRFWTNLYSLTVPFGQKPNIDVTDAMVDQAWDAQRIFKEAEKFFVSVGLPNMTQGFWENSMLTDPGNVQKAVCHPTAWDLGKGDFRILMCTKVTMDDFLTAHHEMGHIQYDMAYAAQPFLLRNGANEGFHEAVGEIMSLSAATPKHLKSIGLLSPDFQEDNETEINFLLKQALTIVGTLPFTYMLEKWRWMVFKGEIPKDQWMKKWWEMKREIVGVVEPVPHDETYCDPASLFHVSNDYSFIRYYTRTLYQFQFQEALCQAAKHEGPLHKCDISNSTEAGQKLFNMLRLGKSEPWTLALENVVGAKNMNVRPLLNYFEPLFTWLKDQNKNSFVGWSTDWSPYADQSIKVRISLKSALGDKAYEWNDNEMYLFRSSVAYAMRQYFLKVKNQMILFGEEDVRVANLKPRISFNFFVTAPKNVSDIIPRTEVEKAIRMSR

ACE2 gene expression = assay: ACE2 mRNA in Calu-3 cells by quantitative real-time PCR; format: cell-based, human; conditions: 25 μg/mL H4, varying durations

For `CC(=O)NCC(=O)O.CC(=O)NCC(=O)O.N=C(N)c1ccc(N=NNc2ccc(C(=N)N)cc2)cc1` [DIZE, diminazene aceturate], the toxicity [1] is listed as “high toxicity”.
For `O=C(O)CN(CCN(CC(=O)O)CC(=O)O)CCN(CC(=O)O)CC(=O)O` [DTPA, diethylenetriaminepentaacetic acid], the “ACE2 activity of recombinant ACE2” value (ACE2 [2]) was “substantially diminishes ACE2 activity”.
In the case of `Cc1ccc(S(=O)(=O)Oc2ccc3oc4c(CO)ccc(NCCN(C)C)c4c(=O)c3c2)cc1` [XNT, xanthenone], the toxicity [1] is listed as “high toxicity”.
In the case of “H4-Succinic Acid-Val-Val-Glu-Glu-NH2 [H4 prodrug]”, the “toxicity in the lungs” value (mouse lungs) is reported as “non-detectable toxicity”, the “pro-inflammatory cytokine levels in lung tissues” value (mouse lungs; ELISA and qRT-PCR) is reported as “no surge in pro-inflammatory cytokine levels” and the “lung histopathology (H&E)” value [3] is reported as “enhanced histology”. For the same molecule, the “solubility in water compared with H4” value (Water solubility; photographs of aqueous solutions at 1 mg/mL (Fig. 4B)) was “improved solubility in water”.
For `C[C@]12CC[C@@H]3c4ccc(O)cc4CC[C@H]3[C@@H]1C[C@@H](O)[C@@H]2O` [H4], the body weight recovery [4] was “no discernible effects”, the “lung histopathology (H&E)” value [4] was “no discernible effects” and the “neutrophil infiltration into the lungs (BAL flow cytometry, MPO staining)” value [4] was “did not diminish neutrophil infiltration”. The “production of MIP-2” value [4] was “nor did it decrease the production of MIP-2”, the “proinflammatory cytokine IFNγ in lung tissue” value [4] was “no discernible effects” and the “plateau of ACE2 activity enhancement” value (ACE2 [5]) was “around 50 μg/mL”. For the same molecule, the “concentration range in which ACE2 activity is notably augmented” value (ACE2 [5]; 0–500 μg/ml, 18 h, 37 °C, culture medium) was 5 to 50 µg/mL, the “mid-effective concentration for enhancing ACE2 activity” value (ACE2 [5]; dose-dependent) was 10 to 30 µg/mL and the “lung histopathology (H&E)” value [3] was “alleviated histopathology”. For the same molecule, the “ACE2 activity of recombinant ACE2” value (ACE2 [2]) was “restore the ACE2 activity that had been inhibited by DTPA”, the dissolution in water (Water solubility; water, 25 °C, no method or source printed) was 0.5 mg/mL and the “ACE2 mRNA levels” value (ACE2 gene expression) was “did not induce ACE2 gene expression”.
